# Screening results: PubChem BioAssay, Sanford-Burnham Center for Chemical Genomics
# Diaph inh CS: inhibits diaphorase or chemically oxidizes, flagging diaphorase assay artifacts. AID 1217. inhibition, % at 20 µM. diaphorase resazurin-to-resorufin fluorescence, NADH, 16 min; bacterial (C. kluyveri) enzyme, not human. 190,000 compounds, 0.69% hits;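 active = primary screen inhibition at 20 µM above a set limit, cut at about 50% in these data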;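 also: plate controls were DMSO with full reaction for no effect and wells lacking NADH for full effect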
#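 material = Clostridium kluyveri diaphorase enzyme | amount = 0.14 U/mL diaphorase, enzyme working solution | schedule = incubation 16 min, room temperature | detection = fluorescence of resorufin formed from resazurin, Ex 544/Em 590 nm | benchmarks = positive control minus NADH, DMSO neutral control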
# G6PDH counter: inhibits Leuconostoc G6PDH, flagging false hits in G6PDH-based assays; Purified L. mesenteroides G6PDH, diaphorase/resazurin coupled fluorescence, 45 min; inhibition, % at 5 µM; 200,000 compounds, 0.12% hits; in the data active = inhibition above about 50%
# PMI act hi M6P: increases human PMI activity with near-saturating mannose 6-phosphate; P34949; activation factor at 20 µM; coupled PMI enzyme assay, resazurin fluorescence, 20 min; active compounds read high; 1 = untreated enzyme, 0 = substrate-free blank; 190,000 compounds, 0.34% hits;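 active = activation factor of 2 or more at 20 µM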
# Target sequence (P34949 whole entry, looked up): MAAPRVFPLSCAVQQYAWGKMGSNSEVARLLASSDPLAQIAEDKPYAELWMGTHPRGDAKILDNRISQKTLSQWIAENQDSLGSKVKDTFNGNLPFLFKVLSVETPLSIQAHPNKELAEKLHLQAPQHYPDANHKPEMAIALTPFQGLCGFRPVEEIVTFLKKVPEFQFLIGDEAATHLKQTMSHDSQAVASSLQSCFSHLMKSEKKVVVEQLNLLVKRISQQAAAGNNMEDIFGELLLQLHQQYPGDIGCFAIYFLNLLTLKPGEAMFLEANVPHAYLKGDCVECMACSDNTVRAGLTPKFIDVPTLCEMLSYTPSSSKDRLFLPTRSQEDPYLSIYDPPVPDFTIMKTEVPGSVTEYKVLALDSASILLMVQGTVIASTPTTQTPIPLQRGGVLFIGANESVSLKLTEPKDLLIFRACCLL
#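 Test system: human phosphomannose isomerase with PGI, G6PDH, diaphorase coupling enzymes; Amount: PMI at 15 ng/mL final; Reagent: Mannose-6-phosphate 1.0 mM (near-saturating) plus 0.22 mM NADP+; Timing: 20 min, room temperature; Technique: resorufin fluorescence at Ex 544/Em 590 nm; Dosing: 20 µM single dose.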
# PMI act: activators of human phosphomannose isomerase; P34949; purified human PMI, coupled resazurin fluorescence, 20 min; active compounds read high; 1 = vehicle control, 0 substrate-free wells; activation factor at 20 µM; 190,000 compounds, 0.005% hits;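 active = activation factor of 2 or more at 20 µM, relative to plate controls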
# Diaphorase act: counter-screen for diaphorase-based assays: diaphorase activators and chemical reducers; Diaphorase/resazurin coupled assay, resorufin fluorescence, 16 min; active compounds read high; 1 = vehicle wells, 0 = NADH-free wells; activation factor at 20 µM; 190,000 compounds, 0.005% hits;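 active = diaphorase activity raised at least twofold by the compound at 20 µM; inactive = activation factor below 2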
#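 System – purified diaphorase enzyme from Clostridium kluyveri · Input – enzyme 0.07 U/mL final · Also added – final NADH 0.114 mM, resazurin 0.1 mM · Measured by – fluorescence of resorufin, 544 nm excitation, 590 nm emission · Timing – 16 min enzyme reaction, ambient temperature · Measure – resorufin increase flagging diaphorase activators or reducers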
# An asterisk follows results filed as active. A selection: hits, their analogues and other compounds. The true share with any hit is near 1.1%.
SMILES,Diaph inh CS,G6PDH counter,PMI act hi M6P,PMI act,Diaphorase act
CNc1sc(C(=O)c2ccccc2F)c(N)c1-c1nc2ccccc2s1,22,-1,2*,1.6,0.8
O=C1CC(=O)N(Cc2ccco2)C(=S)N1,68*,4,1.5,1.3,0.3
CCn1cc(CCC(=O)O)c(C)n1,-11,1,2.3*,1.9,1.1
CC(CN(C)Cc1ccccc1)OC(=O)c1cccc(F)c1 (centres undefined),2,18,2.4*,1.6,1
CCOc1cc(/C=N/N=C(N)N)ccc1OCc1ccc(Cl)cc1,-100,-2,1.2,1.1,2*
Cc1nn2c([nH]c(=O)c3ccccc32)c1C=O,7,7,0.9,0.9,0.9
O=[N+]([O-])c1ccc(Sc2cccc3cccnc23)c2cccnc12,59*,23,0.6,0.9,0.4
Cc1cccc2cc(C(c3nnnn3CC3CCCO3)N3CCCC4(CCCCC4)C3)c(=O)[nH]c12 (centres undefined),31,6,0.9,1,0.7
O=[N+]([O-])C1=CC=C2C(=NC3(CCCCC3)N2O)C1=NC1CCCCC1,83*,26,0.2,0.1,0.2
CC(C)S(=O)(=O)C1=NSC2=NC(=O)/C(=C\c3ccc(-c4cccc(C(=O)O)c4)o3)C(=N)N21,74*,13,1.1,1.2,0.3
Cc1cc(O)c(/C=N/Nc2ccc(F)cc2)c(=O)o1,48,-1,2.3*,1.7,0.5
CN(/C=C/C(=C\C=[N+](C)c1ccccc1)OCCCS(=O)(=O)[O-])c1ccccc1,59*,17,1.3,1.2,0.4
CC(=O)N1CCOCCOCCN(C(C)=O)CCOCC1,7,7,1,1,0.9
O=C1OC2(CCCCC2)OC(=O)C1=CNc1ccc2c(c1)OCO2,-3,14,0.8,0.9,1
COc1cc(/C=C2\SC(c3ccc(C)cc3)=NC2=O)cc(OC)c1OC,28,-46,1,0.9,0.7
CCOc1c(O)ccc(/C=C2\SC(=S)NC2=O)c1[N+](=O)[O-],54*,16,0.4,0.4,0.5
Cc1ccc(C)c(/C=N/n2cc(-c3ccccc3)[nH]c2=S)c1,76*,-8,1,1,0.2
COc1cc(/C=C2\SC(=O)N(c3cccc(Cl)c3)C2=O)cc([N+](=O)[O-])c1O,64*,2,0.9,1,0.4
Cc1c(NC(=S)N/N=C\c2ccccc2O)c(=O)n(-c2ccccc2)n1C,4,11,1.3,1.1,1
CC1(C2CC(C(F)(F)F)n3nc(C(=O)O)cc3N2)CC1 (centres undefined),18,3,1,0.9,0.8
CC(C)(C)SCCNC(=O)c1ccc(Cl)c([N+](=O)[O-])c1,13,18,0.9,0.9,0.9
C=CCc1cc(/C=C/c2nc(O)c([N+](=O)[O-])c(=O)[nH]2)cc(OC)c1O,71*,5,0.3,0.8,0.3
Oc1cccc(C=NCc2ccccc2)c1O,62*,60*,0.5,0.5,0.4
O=C(CSc1nnc(CCCN2C(=O)c3cccc4cccc(c34)C2=O)n1-c1ccccc1)NCCCN1CCOCC1,55*,1,0.8,0.9,0.5
CC(C)CN(C(=O)CN1CCc2ccccc21)c1c(N)n(CC(C)C)c(=O)[nH]c1=O,4,1,1,1,1
SMILES,Diaph inh CS,G6PDH counter,PMI act hi M6P,PMI act,Diaphorase act
CC1CCc2sc(NC(=O)C3CC(Cl)=CCC3C(=O)O)c(C#N)c2C1 (centres undefined),16,5,0.9,0.9,0.8
CCn1ccc2cc(OC)ccc2c1=S,14,-1,2*,1.4,0.9
O=C(/C=C/c1ccco1)Nc1cccc2cccnc12,63*,-8,0.7,1.1,0.4
Cc1cccnc1Nc1nc(-c2ccccn2)cs1,16,53*,0.8,0.8,0.8
COC(=O)[C@@H]1CC[C@H](C)[C@@H](c2ccc(C)cc2)N1C(=O)c1ccc(/C=N/OCC[C@@H]2C=C[C@H](OC(C)=O)[C@@H](COC(C)=O)O2)cc1,5,19,1,1,0.9
O=C(O)/C=C/C(=O)Nc1ccc2c(c1)NC(=O)CO2,61*,7,0.3,0.4,0.4
Cc1cc(C(=O)COc2cccnc2[N+](=O)[O-])c(C)n1Cc1cccs1,60*,11,0.4,0.6,0.4
CC12CCCCC1N(O)C(=O)C(=O)N2O (centres undefined),-7,15,1.1,1,1.1
O=C(O)c1cc(-c2ccc(/C=C3/SC(=S)N(Cc4ccccc4)C3=O)o2)ccc1Cl,52*,17,1.3,1.3,0.5
CCCCn1c(Cc2ccccc2)nnc1SCC(=O)Nc1cc(C)on1,59*,-1,0.4,0.5,0.4
CCOC(=O)C(C(=O)OCC)N(C#N)c1nc(N(C)C)nc(N(C)C)n1,-1,10,1,1,1
N#Cc1sc2nc(-c3ccccc3)cc(-c3ccco3)c2c1N,62*,-40,1.3,1.1,0.4
Cc1ccc(S(=O)(=O)N2CCCOC2CNC(=O)C(=O)NCc2cccs2)cc1 (centres undefined),8,24,0.9,0.9,0.9
Nc1ccc(N(CCO)CCO)cc1,53*,35,1,1,0.5
COc1ccc(N(CCCN2C(=O)c3cccc4cccc(c34)C2=O)C(=O)c2ccncc2)cc1,38,0,1,0.9,0.6
COCCNC(=S)N/N=C/c1ccc(OCc2ccc(C(=O)OC)cc2)cc1,3,6,0.9,0.9,1
COc1ccc(C(=O)N/N=C/c2cc3ccccc3[nH]c2=S)cc1,55*,2,2*,1.7,0.5
NC(=O)c1c(NC(=O)CSc2nnc(-c3ccco3)n2-c2ccccc2)sc2c1CCC2,53*,9,0.7,0.8,0.5
CC1=C(C)C(=O)N(c2ccccn2)C1=O,1,10,1.1,1.2,1
Cc1ccc(NCc2ccc(O)c3ncccc23)cc1C,78*,43,0.2,0.4,0.2
COc1cc2[nH]c(=O)n(CCC(=O)N3CC=C(c4ccccc4)CC3)c(=O)c2cc1OC,20,-2,0.9,0.9,0.8
O=C(Cn1c(=S)[nH]c2ccccc2c1=O)NCCc1ccccc1,-2,-5,1.1,1.1,1
O=C(O)COn1c(-c2ccccc2)nc2ccc([N+](=O)[O-])cc21,50*,14,0.8,1.3,0.5
O=C(NC1CC2CCCC(C1)N2Cc1cccs1)c1ccc([N+](=O)[O-])cc1 (centres undefined),11,-3,1,1.1,0.9
